Experiments:
QGY-7703 [1] = test: Induction of apoptosis in human QGY7703 cells assessed as necrotic cells at 10 uM after 24 hrs by Annexin-V FITC/propidium iodide staining based flow cytometric analysis (reference value: 0.6 to 0.7%); assay type: functional
Summary of the method: (§1)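 Assay in QGY-7703 cells kept in RPMI 1640 with 10% FBS. Seeded at 5 × 10^5 cells/well for 24 h, then treated for 24 h with 5, 10 or 15 μM compound, DMSO as control. Annexin V-FITC/PI staining for 15 min at room temperature in the dark, then immediate flow cytometry to count the apoptotic fractions.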

[2] = Antiproliferative activity against human QSG7701 cells after 24 hrs by CCK-8 assay; assay type: cell-based; settings: QSG7701, 24 h
Summary of the method: (§2)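 Cells in 10% FBS medium with penicillin/streptomycin at 37 °C, 5% CO2; HepG-2 in DMEM, QGY-7703, SMMC-7721 and QSG-7701 in RPMI 1640. Seeded 2 × 10^5 cells/well, grown 24 h, then exposed to five concentrations of compound or 1% DMSO vehicle for 24 h. CCK-8 added for 1 h, absorbance read at 450 nm; IC50 derived from the 5-dose data.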

QGY-7703 [3] = test: Induction of apoptosis in human QGY7703 cells assessed as early apoptotic cells at 10 uM after 24 hrs by Annexin-V FITC/propidium iodide staining based flow cytometric analysis (reference value: 0.8 to 1%); assay type: functional; summary of the method: as §1
HepG2 [4] = test: Antiproliferative activity against human HepG2 cells after 24 hrs by CCK-8 assay; assay type: functional, cell-based; settings: HepG2, 24 h; summary of the method: as §2
QGY-7703 [5] = test: Induction of apoptosis in human QGY7703 cells assessed as early apoptotic cells at 5 uM after 24 hrs by Annexin-V FITC/propidium iodide staining based flow cytometric analysis (reference value: 0.8 to 1%); assay type: functional; summary of the method: as §1
QGY-7703 [6] = test: Induction of apoptosis in human QGY7703 cells assessed as necrotic cells at 15 uM after 24 hrs by Annexin-V FITC/propidium iodide staining based flow cytometric analysis (reference value: 0.6 to 0.7%); assay type: functional; summary of the method: as §1
QGY-7703 [7] = test: Induction of apoptosis in human QGY7703 cells assessed as late apoptotic cells at 5 uM after 24 hrs by Annexin-V FITC/propidium iodide staining based flow cytometric analysis (reference value: 4.1 to 4.3%); assay type: functional; summary of the method: as §1
QGY-7703 [8] = test: Antiproliferative activity against human QGY7703 cells after 24 hrs by CCK-8 assay; assay type: functional, cell-based; settings: QGY-7703, 24 h; summary of the method: as §2
QGY-7703 [9] = test: Induction of apoptosis in human QGY7703 cells assessed as viable cells at 5 uM after 24 hrs by Annexin-V FITC/propidium iodide staining based flow cytometric analysis (reference value: 94.2 to 94.3%); assay type: functional; settings: QGY-7703, 24 h, read-out: Activity; summary of the method: as §1
QGY-7703 [10] = test: Induction of apoptosis in human QGY7703 cells assessed as viable cells at 10 uM after 24 hrs by Annexin-V FITC/propidium iodide staining based flow cytometric analysis (reference value: 94.2 to 94.3%); assay type: functional; settings: QGY-7703, 24 h, read-out: Activity; summary of the method: as §1
QGY-7703 [11] = test: Induction of apoptosis in human QGY7703 cells assessed as viable cells at 15 uM after 24 hrs by Annexin-V FITC/propidium iodide staining based flow cytometric analysis (reference value: 94.2 to 94.3%); assay type: functional; settings: QGY-7703, 24 h, read-out: Activity; summary of the method: as §1
QGY-7703 [12] = test: Induction of apoptosis in human QGY7703 cells assessed as increase in cleaved caspase 3 level after 24 hrs by Western blot analysis; assay type: functional, cell-based
Summary of the method: (§3)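 QGY-7703 cells subcultured for 24 h, then given compound for 24 h, with DMSO as control. Lysates in buffer with protease inhibitors, protein measured by BCA, equal amounts run on 10% SDS-PAGE and moved to PVDF. Blocked in 5% milk, probed overnight at 4 °C for PARP, cleaved caspase 3, pro-caspase 3 and pro-caspase 9 (1:1000), with GAPDH loading control. IRDye secondaries, densitometry reported as grayscale values.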

HepG2 [13] = test: Antiproliferative activity against human HepG2 cells at 10 uM after 24 hrs by CCK-8 assay relative to control; assay type: functional
Summary of the method: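 HepG-2 grown in DMEM with 10% FBS and penicillin/streptomycin (37 °C, 5% CO2). Seeded 2 × 10^5 cells/well for 24 h, then given a single 10 μM dose or 1% DMSO vehicle for 24 h. CCK-8 reagent for 1 h, A450 read, and percent inhibition calculated against untreated control cells.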

QGY-7703 [14] = test: Induction of apoptosis in human QGY7703 cells assessed as late apoptotic cells at 15 uM after 24 hrs by Annexin-V FITC/propidium iodide staining based flow cytometric analysis (reference value: 4.1 to 4.3%); assay type: functional; summary of the method: as §1
SMMC-7721 = test: Antiproliferative activity against human SMMC7721 cells after 24 hrs by CCK-8 assay; assay type: functional, cell-based; settings: SMMC-7721, 24 h; summary of the method: as §2
QGY-7703 [15] = test: Induction of apoptosis in human QGY7703 cells assessed as necrotic cells at 5 uM after 24 hrs by Annexin-V FITC/propidium iodide staining based flow cytometric analysis (reference value: 0.6 to 0.7%); assay type: functional; summary of the method: as §1
QGY-7703 [16] = test: Induction of apoptosis in human QGY7703 cells assessed as early apoptotic cells at 15 uM after 24 hrs by Annexin-V FITC/propidium iodide staining based flow cytometric analysis (reference value: 0.8 to 1%); assay type: functional; summary of the method: as §1
QGY-7703 [17] = test: Induction of apoptosis in human QGY7703 cells assessed as decrease in pro-caspase 9 level after 24 hrs by Western blot analysis; assay type: functional, cell-based; summary of the method: as §3
QGY-7703 [18] = test: Induction of apoptosis in human QGY7703 cells assessed as increase in cleaved PARP level after 24 hrs by Western blot analysis; assay type: functional, cell-based; summary of the method: as §3
QGY-7703 [19] = test: Induction of apoptosis in human QGY7703 cells assessed as late apoptotic cells at 10 uM after 24 hrs by Annexin-V FITC/propidium iodide staining based flow cytometric analysis (reference value: 4.1 to 4.3%); assay type: functional; summary of the method: as §1

In the case of `C=C1C(=O)O[C@@H]2C3=C(C)[C@@H](OC(=O)c4ccc(Cl)cc4)CC3[C@](C)(OC(C)=O)CC[C@@H]12` (stereo not given in full), the Activity (QGY-7703 [1]) is reported as 0.3%, the IC50 [2] is reported as 46.9 µM and the Activity (QGY-7703 [3]) is reported as 15.5%. For the same molecule, the IC50 (HepG2 [4]) was 7.1 µM, the Activity (QGY-7703 [5]) was 20.6% and the Activity (QGY-7703 [6]) was 0.6%. It also gave an Activity (QGY-7703 [7]) of 1.7%, an IC50 (QGY-7703 [8]) of 10.1 µM and a viability at 5 µM (QGY-7703 [9]) of 77.7%. The viability at 10 µM (QGY-7703 [10]) was 63.6%, the viability at 15 µM (QGY-7703 [11]) was 11.6% and the Activity (QGY-7703 [12]) was “Dose-dependent effect”. For the same molecule, the Activity (HepG2 [13]) was 72.69%, the Activity (QGY-7703 [14]) was 63.4% and the IC50 (SMMC-7721) was 4.24 µM. For the same molecule, the Activity (QGY-7703 [15]) was 0%, the Activity (QGY-7703 [16]) was 24.4% and the Activity (QGY-7703 [17]) was “Dose-dependent effect”. The Activity (QGY-7703 [18]) was “Dose-dependent effect” and the Activity (QGY-7703 [19]) was 20.6%.

`C=C1C(=O)O[C@@H]2C3=C(C)[C@@H](OC(=O)/C=C/c4ccc(Cl)cc4)CC3[C@](C)(OC(C)=O)CC[C@@H]12` (stereo not given in full) gave an Activity (QGY-7703 [1]) of 0.2%, an IC50 [2] greater than 100 µM and an Activity (QGY-7703 [3]) of 11.3%. It also gave an IC50 (HepG2 [4]) of 7.51 µM, an Activity (QGY-7703 [5]) of 16.6% and an Activity (QGY-7703 [6]) of 0.5%. It also gave an Activity (QGY-7703 [7]) of 1.8%, an IC50 (QGY-7703 [8]) of 3.06 µM and a viability at 5 µM (QGY-7703 [9]) of 81.6%. The viability at 10 µM (QGY-7703 [10]) was 69.7%, the viability at 15 µM (QGY-7703 [11]) was 29.6% and the Activity (QGY-7703 [12]) was “Dose-dependent effect”. It also gave an Activity (HepG2 [13]) of 62.92%, an Activity (QGY-7703 [14]) of 31.7% and an IC50 (SMMC-7721) of 4.08 µM. For the same molecule, the Activity (QGY-7703 [15]) was 0%, the Activity (QGY-7703 [16]) was 38.1% and the Activity (QGY-7703 [17]) was “Dose-dependent effect”. The Activity (QGY-7703 [18]) was “Dose-dependent effect” and the Activity (QGY-7703 [19]) was 18.8%.

Reference: ChEMBL document CHEMBL4196055, “Synthesis and biological evaluation of α-santonin derivatives as anti-hepatoma agents” (Eur J Med Chem, 2018)
